Assay results pooled from the literature.
Each line is one published result; the experiments were not run side by side. ≈ marks a conversion by molar mass, not a printed value.
Organism: Nakaseomyces glabratus

Structure (SMILES) | read-out | method | strain | time | measurement | value
CCCCCCCCCCCN1CCNCC1 | microbial growth | broth dilution | ATCC2001 | 48 h | MIC | 7.8 µg/mL (≈ 32.4 µM)
C[C@@H]1[C@H](O)[C@@H](C)/C=C/C=C/C=C/C=C/C=C/C=C/C=C/[C@H](O[C@@H]2O[C@H](C)[C@@H](O)[C@H](N)[C@@H]2O)C[C@@H]2O[C@](O)(C[C@@H](O)C[C@@H](O)[C@H](O)CC[C@@H](O)C[C@@H](O)CC(=O)O[C@H]1C)C[C@H](O)[C@H]2C(=O)O | microbial killing | – | ATCC90030 | – | MFC | 0.63 µg/mL (≈ 0.682 µM)
CCCCCCCCCCN1CCN(CC(O)(Cn2cncn2)c2ccc(F)cc2F)CC1 (stereo not shown) | microbial growth | broth dilution | ATCC2001 | 48 h | MIC | > 31.3 µg/mL
CCCCCCCOc1c(OC)cc(NC(C)CCCNC(=O)C(N)C(C)CC)c2nc(C(C)(C)C)ccc12 (stereo not shown) | microbial growth | broth dilution | ATCC90030 | – | MIC | 10 µg/mL (≈ 18.4 µM)
COc1ccccc1-n1cc(Cn2c(C(=O)O)nc3ccccc3c2=O)nn1 | microbial growth | broth dilution | ATCC90030 | 24 h | IC50 | 29.4 µg/mL (≈ 77.9 µM)
CCCCCOc1c(OC)cc(NC(C)CCCNC(=O)C(N)CCCNC(=N)N)c2nc(C(C)(C)C)ccc12 (stereo not shown) | microbial killing | – | ATCC90030 | – | MFC | 20 µg/mL (≈ 35.9 µM)
CCCCCCCCN1CCNCC1 | microbial growth | broth dilution | ATCC2001 | 48 h | MIC | > 31.3 µg/mL
O=C(O)c1nc2ccccc2c(=O)n1Cc1cn(-c2ccc(Cl)cc2)nn1 | microbial growth | broth dilution | ATCC90030 | 24 h | IC50 | 517 µg/mL (≈ 1350 µM)
CCCCCCOc1c(OC)cc(NC(C)CCCN)c2nc(C(C)(C)C)cc(C)c12 (stereo not shown) | microbial killing | – | ATCC90030 | – | MFC | 20 µg/mL (≈ 46.5 µM)
OC(Cn1cncn1)(Cn1cncn1)c1ccc(F)cc1F | microbial growth | broth dilution | MY1381 | – | MIC50 | 4 µg/mL (≈ 13.1 µM)
CCOC(=O)c1nc2ccccc2c(=O)n1Cc1cn(-c2ccc(OC)cc2)nn1 | microbial growth | broth dilution | ATCC90030 | 24 h | IC50 | 118 µg/mL (≈ 292 µM)
CCCCOc1c(OC)cc(NC(C)CCCN)c2nc(C(C)(C)C)cc(C)c12 (stereo not shown) | microbial growth | broth dilution | ATCC90030 | – | MIC | > 20 µg/mL
OC(CN1CCOCC1)(Cn1cncn1)c1ccc(F)cc1F (stereo not shown) | microbial growth | broth dilution | ATCC2001 | 48 h | MIC | 31.3 µg/mL (≈ 96.5 µM)
CCOC(=O)c1nc2ccccc2c(=O)n1Cc1cn(-c2ccc(F)cc2)nn1 | microbial growth | broth dilution | ATCC90030 | 24 h | IC50 | 292 µg/mL (≈ 744 µM)
OC(Cn1cncn1)(Cn1cncn1)c1ccc(F)cc1F | microbial killing | – | ATCC2001 | – | MFC | > 64 µg/mL
CCCCCOc1c(OC)cc(NC(C)CCCNC(=O)C(N)CC(C)C)c2nc(C(C)(C)C)ccc12 (stereo not shown) | microbial growth | – | ATCC90030 | – | IC50 | 11.3 µg/mL (≈ 22 µM)
CCCCCCCCCCCCCN1CCNCC1 | microbial growth | broth dilution | ATCC2001 | 48 h | MIC | 0.48 µg/mL (≈ 1.79 µM)
OC(Cn1cncn1)(Cn1cncn1)c1ccc(F)cc1F | microbial growth | broth dilution | ATCC90030 | 24 h | IC50 | 7.8 µg/mL (≈ 25.5 µM)
C#CCCCCCCCCC=CCC(O)CC(O)CO (stereo not shown) | microbial growth | broth dilution | ATCC90030 | – | IC50 | > 8 µg/mL
